Data: ChEMBL document CHEMBL1135723, “New type of metalloproteinase inhibitor: design and synthesis of new phosphonamide-based hydroxamic acids” (J Med Chem, 2002)

Legend:
[1] = target: T1, Disintegrin and metalloproteinase domain-containing protein 9 (Homo sapiens, UniProt Q13443); experiment: Inhibition of the heparin binding epidermal growth factor (HB-EGF) release from fibrosarcoma HT1080 transfectants expressing […] (AP) tagged HB-EGF stimulated by 12-O-tetradecanoylphorbol 13-acetate(TPA).
T1 sequence (Q13443 whole entry): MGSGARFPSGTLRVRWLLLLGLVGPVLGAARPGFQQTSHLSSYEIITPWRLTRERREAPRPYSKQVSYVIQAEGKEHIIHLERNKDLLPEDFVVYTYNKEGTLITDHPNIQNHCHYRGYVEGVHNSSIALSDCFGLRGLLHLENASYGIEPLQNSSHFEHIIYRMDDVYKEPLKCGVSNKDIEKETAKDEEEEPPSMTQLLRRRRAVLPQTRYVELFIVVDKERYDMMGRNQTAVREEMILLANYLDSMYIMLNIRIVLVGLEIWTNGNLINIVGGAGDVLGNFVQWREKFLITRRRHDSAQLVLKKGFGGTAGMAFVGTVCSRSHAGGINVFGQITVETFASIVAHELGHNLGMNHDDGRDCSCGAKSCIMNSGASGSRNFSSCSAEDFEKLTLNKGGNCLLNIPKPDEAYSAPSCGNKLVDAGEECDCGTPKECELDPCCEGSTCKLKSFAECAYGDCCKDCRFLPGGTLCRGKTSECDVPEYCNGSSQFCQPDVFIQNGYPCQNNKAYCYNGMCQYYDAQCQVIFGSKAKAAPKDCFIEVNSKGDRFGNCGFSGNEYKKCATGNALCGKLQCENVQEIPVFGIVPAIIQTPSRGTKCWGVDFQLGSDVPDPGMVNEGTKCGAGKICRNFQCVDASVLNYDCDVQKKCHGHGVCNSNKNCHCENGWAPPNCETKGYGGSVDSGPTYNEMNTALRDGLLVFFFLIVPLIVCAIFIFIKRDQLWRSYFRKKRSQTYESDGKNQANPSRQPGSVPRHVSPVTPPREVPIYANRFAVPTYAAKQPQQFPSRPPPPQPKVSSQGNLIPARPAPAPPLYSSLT
Method in brief: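 HT-1080 transfectants in MEM/10% FCS seeded at 2 × 10⁵ cells/well, grown 24 h, PBS-washed, preincubated 30 min with compound in MEM containing 1% DMSO. Stimulated with TPA (60 nM) for 60 min. Supernatant heated 10 min at 65 °C to kill endogenous phosphatases, then incubated 2 h with p-nitrophenyl phosphate (1 mg/mL) in 1 M diethanolamine, pH 9.8; A405. IC50 from a concentration series.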

Interstitial collagenase = target: T2, Interstitial collagenase (Homo sapiens, UniProt P03956); experiment: Inhibitory activity against matrix metalloprotease-1 (MMP-1)(recombinant human collagenase-1).
T2 sequence (P03956 whole entry): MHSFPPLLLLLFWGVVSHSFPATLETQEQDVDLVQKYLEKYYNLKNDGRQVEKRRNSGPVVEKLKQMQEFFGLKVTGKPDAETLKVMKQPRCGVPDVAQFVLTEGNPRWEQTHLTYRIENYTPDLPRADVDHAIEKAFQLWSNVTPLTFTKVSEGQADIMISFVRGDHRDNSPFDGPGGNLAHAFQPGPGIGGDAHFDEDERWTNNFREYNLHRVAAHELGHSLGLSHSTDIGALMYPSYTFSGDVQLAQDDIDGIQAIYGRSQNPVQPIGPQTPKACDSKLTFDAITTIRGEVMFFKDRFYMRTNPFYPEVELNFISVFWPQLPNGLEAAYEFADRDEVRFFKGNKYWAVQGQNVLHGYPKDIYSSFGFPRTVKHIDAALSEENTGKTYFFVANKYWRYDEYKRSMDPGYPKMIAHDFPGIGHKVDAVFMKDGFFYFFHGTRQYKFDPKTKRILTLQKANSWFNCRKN

[2] = target: Matrix metalloproteinase-9 (Homo sapiens, UniProt P14780); experiment: Inhibitory activity against matrix metalloprotease-9 (MMP-9)(gelatinase-B).
Stromelysin-1 = Stromelysin-1 (Homo sapiens, UniProt P08254); experiment: Inhibitory activity against matrix metalloprotease-3 (MMP-3)(stromelysin-1).
Method in brief: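 Recombinant human MMP-3 activated with 1 mM p-aminophenylmercuric acetate, 1 h, 37 °C. Compound in 50 mM Tris, 150 mM NaCl, 10 mM CaCl2, 0.05% Brij-35, pH 7.5, preincubated with enzyme 10 min at 37 °C. Fluorescence-quenched peptide substrate added, 2 h at 37 °C; Ex/Em 320/405 nm. Ki from percent inhibition and substrate Km.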

[3] = target: Disintegrin and metalloproteinase domain-containing protein 17 (Homo sapiens, UniProt P78536); experiment: Inhibitory activity against tumor necrosis factor alpha converting enzyme (TACE) from human acute monocytic leukemia cell line.
Disintegrin and metalloproteinase domain-containing protein 17, sequence (P78536 whole entry, the tested form may be a part): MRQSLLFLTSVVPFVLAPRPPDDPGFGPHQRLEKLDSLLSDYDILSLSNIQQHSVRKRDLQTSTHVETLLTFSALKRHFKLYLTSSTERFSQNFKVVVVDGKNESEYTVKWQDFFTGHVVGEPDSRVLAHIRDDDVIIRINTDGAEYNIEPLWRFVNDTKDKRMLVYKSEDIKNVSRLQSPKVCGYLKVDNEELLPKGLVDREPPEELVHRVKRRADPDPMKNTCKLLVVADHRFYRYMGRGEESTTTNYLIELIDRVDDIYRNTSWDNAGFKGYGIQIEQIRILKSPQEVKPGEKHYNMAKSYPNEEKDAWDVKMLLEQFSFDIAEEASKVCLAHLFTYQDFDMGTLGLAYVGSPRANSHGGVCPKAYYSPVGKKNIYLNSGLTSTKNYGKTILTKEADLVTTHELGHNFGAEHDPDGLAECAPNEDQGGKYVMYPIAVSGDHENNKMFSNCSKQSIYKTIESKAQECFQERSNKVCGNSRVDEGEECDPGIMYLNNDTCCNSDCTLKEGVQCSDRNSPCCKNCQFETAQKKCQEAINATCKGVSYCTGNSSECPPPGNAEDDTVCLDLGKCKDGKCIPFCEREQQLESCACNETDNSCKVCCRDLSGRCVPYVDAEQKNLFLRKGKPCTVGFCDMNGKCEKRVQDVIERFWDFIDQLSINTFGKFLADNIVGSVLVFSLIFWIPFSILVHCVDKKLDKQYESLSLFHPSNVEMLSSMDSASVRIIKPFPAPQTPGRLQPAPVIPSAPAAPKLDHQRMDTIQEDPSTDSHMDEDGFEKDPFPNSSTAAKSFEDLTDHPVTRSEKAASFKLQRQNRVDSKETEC

Matrix metalloproteinase-9, sequence (P14780 whole entry): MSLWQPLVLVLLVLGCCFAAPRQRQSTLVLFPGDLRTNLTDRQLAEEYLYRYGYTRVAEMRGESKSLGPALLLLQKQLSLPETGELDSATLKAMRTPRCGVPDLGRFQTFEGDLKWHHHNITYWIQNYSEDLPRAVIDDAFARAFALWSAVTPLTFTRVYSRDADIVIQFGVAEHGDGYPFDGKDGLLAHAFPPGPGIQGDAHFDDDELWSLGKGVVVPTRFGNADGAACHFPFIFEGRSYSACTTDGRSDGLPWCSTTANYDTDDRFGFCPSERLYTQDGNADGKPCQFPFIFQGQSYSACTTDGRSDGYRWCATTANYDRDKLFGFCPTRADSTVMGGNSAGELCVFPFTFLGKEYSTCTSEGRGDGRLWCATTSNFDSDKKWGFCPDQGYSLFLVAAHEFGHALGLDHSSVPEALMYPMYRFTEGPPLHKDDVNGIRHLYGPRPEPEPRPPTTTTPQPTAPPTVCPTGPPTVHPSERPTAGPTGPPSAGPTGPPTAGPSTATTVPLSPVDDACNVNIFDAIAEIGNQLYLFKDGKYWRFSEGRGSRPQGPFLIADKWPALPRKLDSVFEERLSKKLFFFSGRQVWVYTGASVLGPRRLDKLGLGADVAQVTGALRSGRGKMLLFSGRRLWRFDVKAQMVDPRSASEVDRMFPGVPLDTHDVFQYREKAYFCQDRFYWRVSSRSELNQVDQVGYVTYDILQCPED
Stromelysin-1, sequence (P08254 whole entry): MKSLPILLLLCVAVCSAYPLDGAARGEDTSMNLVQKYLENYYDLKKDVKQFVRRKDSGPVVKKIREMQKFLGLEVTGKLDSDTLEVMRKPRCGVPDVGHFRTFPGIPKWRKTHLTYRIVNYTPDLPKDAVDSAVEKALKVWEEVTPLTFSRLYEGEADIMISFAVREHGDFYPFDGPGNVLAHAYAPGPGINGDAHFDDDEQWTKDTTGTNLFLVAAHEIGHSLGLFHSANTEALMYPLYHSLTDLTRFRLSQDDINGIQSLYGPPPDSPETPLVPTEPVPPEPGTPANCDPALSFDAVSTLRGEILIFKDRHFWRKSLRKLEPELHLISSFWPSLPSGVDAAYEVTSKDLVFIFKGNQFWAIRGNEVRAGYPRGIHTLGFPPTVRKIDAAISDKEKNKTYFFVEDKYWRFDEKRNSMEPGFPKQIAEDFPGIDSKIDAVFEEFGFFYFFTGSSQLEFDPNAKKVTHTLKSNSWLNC

Structure (SMILES)	IC50 [1] [nM]	Ki (Interstitial collagenase) [nM]	Ki [2] [nM]	Ki (Stromelysin-1) [nM]	Ki [3] [nM]
CCOP(=O)(c1cccc(F)c1)N1Cc2ccccc2CC1C(=O)NO (configuration not stated)	830	27.1	80.1	51.4	22.8
CCOP(=O)(c1ccc(Oc2ccncc2)cc1)N1Cc2ccccc2CC1C(=O)NO (configuration not stated)	660	39.8	0.6	4.85	13.8
CCOP(=O)(c1ccc(Oc2ccccc2)cc1)N1Cc2ccccc2CC1C(=O)NO (configuration not stated)	260	1.81	0.08	0.53	7.89
CCOP(=O)(c1ccncc1)N1Cc2ccccc2CC1C(=O)NO (configuration not stated)	2600	17.4	278	190	777
COc1ccc(P(=O)(OCCc2ccc(-c3ccccc3)cc2)N2Cc3ccccc3CC2C(=O)NO)cc1 (configuration not stated)	3560	7.33	6.47	12.8	90.2
CCOP(=O)(c1ccccc1F)N1Cc2ccccc2CC1C(=O)NO (configuration not stated)	1060	24	32.1	47.8	73.6
CCOP(=O)(c1ccc(-c2ccccc2)cc1)N1Cc2ccccc2CC1C(=O)NO (configuration not stated)	1960	9.65	0.31	4.36	50
CCOP(=O)(c1ccc(C)cc1)N1Cc2ccccc2CC1C(=O)NO (configuration not stated)	1890	4.9	41.8	72.9	500
CCOP(=O)(c1ccccc1)N1Cc2ccccc2CC1C(=O)NO (configuration not stated)	370	11.4	42.7	34.9	11.2
CCOP(=O)(CCc1ccccc1)N1Cc2ccccc2CC1C(=O)NO (configuration not stated)	700	20.8	38.3	11.6	14.2
CCO[P@@](=O)(c1ccc(OC)cc1)N1Cc2ccccc2CC1C(=O)NO (some centres not stated)	230	4.58	5.05	5.2	7.15
CCO[P@](=O)(c1ccc(OC)cc1)N1Cc2ccccc2CC1C(=O)NO (some centres not stated)	> 10000	> 850	> 800	> 650	> 780
CCOCCOP(=O)(c1ccc(OC)cc1)N1Cc2ccccc2CC1C(=O)NO (configuration not stated)	510	6.75	6.36	5.43	18.9
CCO[P@@](=O)(c1ccc(OC)cc1)N1Cc2ccccc2C[C@H]1C(=O)NO	> 10000	759	349	> 650	> 780
CCO[P@](=O)(c1ccc(OC)cc1)N1Cc2ccccc2C[C@H]1C(=O)NO	> 10000	> 850	> 800	> 650	> 780
CCOP(=O)(c1ccc(OC)cc1)N1Cc2ccsc2CC1C(=O)NO (configuration not stated)	520	4.1	3.8	5.2	6.45
CCOP(=O)(c1ccc(OC)cc1)N1Cc2[nH]c3ccccc3c2CC1C(=O)NO (configuration not stated)	800	2.02	1.13	2.04	2.2
CCN(CC)CCOP(=O)(c1ccc(OC)cc1)N1Cc2ccccc2CC1C(=O)NO (configuration not stated)	1140	10.7	16.7	82.4	33.2
COc1ccc(P(=O)(OCCc2ccccn2)N2Cc3ccccc3CC2C(=O)NO)cc1 (configuration not stated)	180	3.14	3.42	6.41	120
CCOP(=O)(c1cccs1)N1Cc2ccccc2CC1C(=O)NO (configuration not stated)	890	18.7	59.2	67	59.6
CCOP(=O)(/C=C/c1ccccc1)N1Cc2ccccc2CC1C(=O)NO (configuration not stated)	910	160	88.8	29.7	37.4
COc1ccc(P(=O)(OC(C)C)N2Cc3ccccc3CC2C(=O)NO)cc1 (configuration not stated)	2240	17.8	23.2	24.4	–
CCOCCOc1ccc(P(=O)(OCC)N2Cc3ccccc3CC2C(=O)NO)cc1 (configuration not stated)	70	> 850	14.2	29.6	2.98
CCOP(=O)(c1ccc(OC)cc1)N1Cc2cc(N)ccc2CC1C(=O)NO (configuration not stated)	190	10.7	11	12.3	37.4
CCCCCCOP(=O)(c1ccc(OC)cc1)N1Cc2ccccc2CC1C(=O)NO (configuration not stated)	1600	10.9	6.57	5.19	32.7
CCOP(=O)(c1ccc(OC)cc1)N1CCCC1C(=O)NO (configuration not stated)	> 10000	> 850	316	527	> 780
CCOP(=O)(c1ccc(F)cc1)N1Cc2ccccc2CC1C(=O)NO (configuration not stated)	300	0.97	51.9	64.4	–
COc1ccc(P(=O)(OC)N2Cc3ccccc3CC2C(=O)NO)cc1 (configuration not stated)	70	3.64	2.03	2.95	8.92
CCCCOP(=O)(c1ccc(OC)cc1)N1Cc2ccccc2CC1C(=O)NO (configuration not stated)	810	5.39	9.12	24	–
